Data reported in ChEMBL document CHEMBL4823270, “A first-in-class anticancer dual HDAC2/FAK inhibitors bearing hydroxamates/benzamides capped by pyridinyl-1,2,4-triazoles” (Eur J Med Chem, 2021).

How the values were obtained:
Histone deacetylase 3 = Histone deacetylase 3 (Homo sapiens, UniProt O15379); assay: Inhibition of human full-length recombinant HDAC3 preincubated for 5 mins followed by HDAC substrate addition and further incubated for 45 mins by fluorescence microplate reader assay
Histone deacetylase 8 = molecular target: T1, Histone deacetylase 8 (Homo sapiens, UniProt Q9BY41); assay: Inhibition of human full-length recombinant C-terminal His-tagged HDAC8 expressed in baculovirus infected Sf9 insect cells preincubated for 5 mins followed by HDAC substrate addition and further incubated for 45 mins by fluorescence microplate reader assay
T1 sequence (Q9BY41 whole entry): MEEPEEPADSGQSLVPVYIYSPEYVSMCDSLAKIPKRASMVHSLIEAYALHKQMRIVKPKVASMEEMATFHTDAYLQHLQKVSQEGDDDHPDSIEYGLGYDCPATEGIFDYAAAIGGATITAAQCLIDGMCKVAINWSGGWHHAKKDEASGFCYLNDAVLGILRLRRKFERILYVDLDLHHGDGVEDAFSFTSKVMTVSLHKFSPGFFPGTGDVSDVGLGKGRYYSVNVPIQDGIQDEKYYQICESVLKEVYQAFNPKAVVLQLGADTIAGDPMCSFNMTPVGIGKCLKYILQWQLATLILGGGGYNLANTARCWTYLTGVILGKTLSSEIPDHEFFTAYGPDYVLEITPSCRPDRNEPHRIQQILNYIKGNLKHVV

HCT-116 = assay: Growth inhibition of human HCT-116 cells at 10 uM incubated for 24 hrs by MTT assay relative to control; format: functional; settings: read-out: GI
Outline: (§1)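 Cells seeded at 1 × 10^4 per well, cultured overnight, then exposed to 10 μM compound or DMSO (negative control) for 24 h. After a PBS wash, MTT (2 mg/ml) was added for 4 h at 37°C and formazan dissolved in DMSO. OD read at 570 nm. Growth inhibition = 1 − (OD treated/OD control); at least three independent experiments.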

Histone deacetylase 1 = Histone deacetylase 1 (Homo sapiens, UniProt Q13547); assay: Inhibition of human full-length recombinant HDAC1 preincubated for 5 mins followed by HDAC substrate addition and further incubated for 45 mins by fluorescence microplate reader assay
Chain of Histone deacetylase 1 (Q13547 whole entry): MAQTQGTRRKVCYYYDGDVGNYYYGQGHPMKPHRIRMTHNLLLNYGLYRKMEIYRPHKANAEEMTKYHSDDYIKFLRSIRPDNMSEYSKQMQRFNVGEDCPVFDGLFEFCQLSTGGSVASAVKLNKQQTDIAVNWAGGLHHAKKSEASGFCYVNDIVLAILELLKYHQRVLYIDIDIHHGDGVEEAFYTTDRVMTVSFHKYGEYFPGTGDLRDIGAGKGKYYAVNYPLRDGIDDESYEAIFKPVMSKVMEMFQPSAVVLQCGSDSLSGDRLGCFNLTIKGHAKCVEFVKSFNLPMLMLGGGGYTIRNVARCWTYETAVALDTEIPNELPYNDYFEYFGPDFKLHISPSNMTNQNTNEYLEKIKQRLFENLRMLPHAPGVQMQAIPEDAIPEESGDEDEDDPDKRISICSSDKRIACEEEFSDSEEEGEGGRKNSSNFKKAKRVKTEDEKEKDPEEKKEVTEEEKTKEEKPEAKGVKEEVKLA

K562 = assay: Growth inhibition of human K562 cells at 10 uM incubated for 24 hrs by MTT assay relative to control; format: functional; settings: read-out: GI; outline: as §1
HT-29 = assay: Growth inhibition of human HT-29 cells at 10 uM incubated for 24 hrs by MTT assay relative to control; format: functional; settings: read-out: GI; outline: as §1
A498 [1] = assay: Antiproliferative activity against human A498 cells assessed as cell growth inhibition incubated for 24 hrs by MTT assay; format: functional, cell-based; settings: A498, 24 h
Focal adhesion kinase 1 = Focal adhesion kinase 1 (Homo sapiens, UniProt Q05397); assay: Inhibition of FAK (unknown origin) by FRET-based Z'-Lyte assay
Chain of Focal adhesion kinase 1 (Q05397 whole entry): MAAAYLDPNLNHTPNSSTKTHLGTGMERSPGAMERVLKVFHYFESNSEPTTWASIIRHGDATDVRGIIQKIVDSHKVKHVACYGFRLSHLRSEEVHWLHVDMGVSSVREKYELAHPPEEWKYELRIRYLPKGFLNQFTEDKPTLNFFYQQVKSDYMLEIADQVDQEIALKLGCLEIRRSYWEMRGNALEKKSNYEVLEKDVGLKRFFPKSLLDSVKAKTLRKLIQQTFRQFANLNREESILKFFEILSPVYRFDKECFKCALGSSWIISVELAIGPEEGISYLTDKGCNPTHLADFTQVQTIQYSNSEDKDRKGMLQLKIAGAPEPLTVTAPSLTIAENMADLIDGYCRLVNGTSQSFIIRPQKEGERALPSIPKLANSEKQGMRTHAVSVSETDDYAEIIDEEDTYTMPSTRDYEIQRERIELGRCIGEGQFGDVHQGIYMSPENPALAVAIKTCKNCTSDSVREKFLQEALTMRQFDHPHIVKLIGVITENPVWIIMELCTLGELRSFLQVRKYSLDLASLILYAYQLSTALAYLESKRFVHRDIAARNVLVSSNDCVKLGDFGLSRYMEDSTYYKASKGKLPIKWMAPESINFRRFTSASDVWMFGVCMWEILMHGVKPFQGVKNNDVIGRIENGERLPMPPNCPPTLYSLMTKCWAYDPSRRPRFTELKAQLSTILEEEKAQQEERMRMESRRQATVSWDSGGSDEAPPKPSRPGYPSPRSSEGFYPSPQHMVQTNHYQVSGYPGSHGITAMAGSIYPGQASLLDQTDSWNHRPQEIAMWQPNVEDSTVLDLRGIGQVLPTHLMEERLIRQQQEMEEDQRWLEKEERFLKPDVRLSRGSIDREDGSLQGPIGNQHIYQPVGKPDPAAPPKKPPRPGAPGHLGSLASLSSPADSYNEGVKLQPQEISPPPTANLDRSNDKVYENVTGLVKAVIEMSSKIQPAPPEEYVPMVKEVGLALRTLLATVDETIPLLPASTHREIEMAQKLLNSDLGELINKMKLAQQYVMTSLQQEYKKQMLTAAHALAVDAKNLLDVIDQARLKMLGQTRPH
Outline: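 Recombinant FAK kinase activity measured with the FRET-based Z'-LYTE format; the same platform was used for a kinase panel (FAK, FLT, FRK, IGF-1R, BTK). IC50 values determined.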

CAKI-1 [2] = assay: Growth inhibition of human CAKI-1 cells at 10 uM incubated for 24 hrs by MTT assay relative to control; format: functional; settings: read-out: GI; outline: as §1
KG-1 = assay: Growth inhibition of human KG-1 cells at 10 uM incubated for 24 hrs by MTT assay relative to control; format: functional; settings: KG-1, 24 h; outline: as §1
Histone deacetylase 2 = Histone deacetylase 2 (Homo sapiens, UniProt Q92769); assay: Inhibition of human full-length recombinant HDAC2 preincubated for 5 mins followed by HDAC substrate addition and further incubated for 45 mins by fluorescence microplate reader assay
Chain of Histone deacetylase 2 (Q92769 whole entry): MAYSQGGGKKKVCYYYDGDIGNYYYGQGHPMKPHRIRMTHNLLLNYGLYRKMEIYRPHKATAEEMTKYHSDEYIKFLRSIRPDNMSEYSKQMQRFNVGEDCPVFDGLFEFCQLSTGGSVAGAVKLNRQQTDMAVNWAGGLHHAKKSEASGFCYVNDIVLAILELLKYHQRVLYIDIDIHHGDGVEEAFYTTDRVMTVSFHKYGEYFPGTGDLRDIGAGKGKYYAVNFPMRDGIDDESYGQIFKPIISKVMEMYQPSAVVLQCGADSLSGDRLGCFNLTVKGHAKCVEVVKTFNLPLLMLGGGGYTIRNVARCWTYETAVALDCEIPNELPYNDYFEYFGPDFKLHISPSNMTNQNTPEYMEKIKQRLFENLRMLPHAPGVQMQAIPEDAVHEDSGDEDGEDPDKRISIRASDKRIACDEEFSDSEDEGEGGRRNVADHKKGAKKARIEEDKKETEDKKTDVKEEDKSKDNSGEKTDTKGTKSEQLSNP

CAKI-1 [3] = assay: Antiproliferative activity against human CAKI-1 cells assessed as cell growth inhibition incubated for 24 hrs by MTT assay; format: functional, cell-based; settings: CAKI-1, 24 h
[4] = molecular target: T2, Protein deacetylase HDAC6 (Homo sapiens, UniProt Q9UBN7); assay: Inhibition of human full-length recombinant HDAC6 preincubated for 5 mins followed by HDAC substrate addition and further incubated for 45 mins by fluorescence microplate reader assay
T2 sequence (Q9UBN7 whole entry): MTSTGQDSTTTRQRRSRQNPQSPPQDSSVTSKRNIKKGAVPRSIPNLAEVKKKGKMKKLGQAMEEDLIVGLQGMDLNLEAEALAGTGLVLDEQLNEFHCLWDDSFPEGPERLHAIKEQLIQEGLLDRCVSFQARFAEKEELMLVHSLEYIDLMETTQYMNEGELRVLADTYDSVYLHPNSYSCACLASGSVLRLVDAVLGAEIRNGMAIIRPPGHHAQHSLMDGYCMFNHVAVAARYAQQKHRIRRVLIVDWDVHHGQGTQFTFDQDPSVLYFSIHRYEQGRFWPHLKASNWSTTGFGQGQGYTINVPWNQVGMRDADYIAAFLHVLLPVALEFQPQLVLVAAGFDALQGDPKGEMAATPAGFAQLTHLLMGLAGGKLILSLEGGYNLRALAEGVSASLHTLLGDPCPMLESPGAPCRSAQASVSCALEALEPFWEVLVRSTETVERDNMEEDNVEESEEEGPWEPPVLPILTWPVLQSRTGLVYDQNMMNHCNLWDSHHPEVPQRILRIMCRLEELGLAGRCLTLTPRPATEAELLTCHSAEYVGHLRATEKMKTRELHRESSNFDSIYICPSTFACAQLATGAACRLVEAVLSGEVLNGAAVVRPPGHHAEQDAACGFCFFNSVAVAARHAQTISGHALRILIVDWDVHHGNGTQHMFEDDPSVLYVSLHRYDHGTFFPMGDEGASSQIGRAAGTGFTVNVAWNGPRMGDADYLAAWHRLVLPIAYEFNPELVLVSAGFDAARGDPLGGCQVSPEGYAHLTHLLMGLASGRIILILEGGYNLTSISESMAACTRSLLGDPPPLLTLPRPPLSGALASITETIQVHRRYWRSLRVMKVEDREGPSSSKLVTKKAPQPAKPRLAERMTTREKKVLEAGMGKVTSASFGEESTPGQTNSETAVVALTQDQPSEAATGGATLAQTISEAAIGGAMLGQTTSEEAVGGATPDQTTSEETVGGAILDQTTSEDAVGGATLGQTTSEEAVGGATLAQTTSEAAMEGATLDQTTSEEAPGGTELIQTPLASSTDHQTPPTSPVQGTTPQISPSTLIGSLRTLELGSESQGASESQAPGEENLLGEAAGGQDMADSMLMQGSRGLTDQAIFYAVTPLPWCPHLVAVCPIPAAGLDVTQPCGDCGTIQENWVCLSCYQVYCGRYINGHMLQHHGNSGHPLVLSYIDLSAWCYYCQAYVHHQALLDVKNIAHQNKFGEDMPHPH

A498 [5] = assay: Growth inhibition of human A498 cells at 10 uM incubated for 24 hrs by MTT assay relative to control; format: functional; settings: read-out: GI; outline: as §1

Chain of Histone deacetylase 3 (O15379 whole entry): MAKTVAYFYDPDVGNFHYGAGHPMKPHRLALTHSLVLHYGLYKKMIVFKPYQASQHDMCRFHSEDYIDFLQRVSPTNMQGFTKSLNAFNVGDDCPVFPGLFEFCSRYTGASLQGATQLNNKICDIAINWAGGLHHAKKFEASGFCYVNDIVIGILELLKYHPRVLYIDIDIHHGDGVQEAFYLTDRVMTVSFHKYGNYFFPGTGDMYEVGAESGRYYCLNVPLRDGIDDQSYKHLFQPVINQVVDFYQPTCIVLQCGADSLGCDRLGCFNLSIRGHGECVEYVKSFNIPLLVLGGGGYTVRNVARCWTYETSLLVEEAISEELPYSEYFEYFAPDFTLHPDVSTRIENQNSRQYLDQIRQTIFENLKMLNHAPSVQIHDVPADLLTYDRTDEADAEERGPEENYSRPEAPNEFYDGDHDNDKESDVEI

| Structure (SMILES) | IC50 (Histone deacetylase 3) | IC50 (Histone deacetylase 8) | inhibition of growth at 10 µM (HCT-116) | IC50 (Histone deacetylase 1) | inhibition of growth at 10 µM (K562) | inhibition of growth at 10 µM (HT-29) | IC50 (A498 [1]) | IC50 (Focal adhesion kinase 1) | inhibition of growth at 10 µM (CAKI-1 [2]) | inhibition in vitro at 10 µM (KG-1) | IC50 (Histone deacetylase 2) | IC50 (CAKI-1 [3]) | IC50 [4] | inhibition of growth at 10 µM (A498 [5]) |
| --- | --- | --- | --- | --- | --- | --- | --- | --- | --- | --- | --- | --- | --- | --- |
| CCn1c(SCc2ccc(C(=O)Nc3ccccc3N)cc2)nnc1-c1ccncc1 | > 300 µM | > 300 µM | 1.85% | > 300 µM | 8.67% | 1.22% | 124 µM | 112 nM | 12.1% | 5.91% | 40.1 µM | 80.7 µM | > 300 µM | 1.18% |
| C=CCn1c(SCCCCCC(=O)NO)nnc1-c1ccncc1 | 222 µM | 11.1 µM | 2.07% | > 300 µM | 16.1% | 41.3% | 76.4 µM | 189 nM | 8.62% | 5.91% | 11.7 µM | 89.4 µM | 288 µM | 11.1% |
| CCn1c(SCCCCCC(=O)O)nnc1-c1ccncc1 | 156 µM | > 300 µM | 2.15% | 184 µM | 1.58% | 9.34% | 125 µM | 76.2 nM | 1.06% | 7.34% | 26.4 µM | – | > 300 µM | 4.13% |
| CCn1c(SCCCCCC(=O)Nc2ccccc2N)nnc1-c1ccncc1 | > 300 µM | 198 µM | 6.35% | > 300 µM | 10.4% | 18.6% | 77.6 µM | 141 nM | 8.91% | 3.64% | 27.1 µM | 98.3 µM | > 300 µM | 22.3% |
| Nc1ccccc1NC(=O)c1ccc(CSc2nnc(-c3ccncc3)n2-c2ccccc2)cc1 | 113 µM | 5.32 µM | 45.4% | 22.1 µM | 19.6% | 37.9% | 6.19 µM | 96.1 nM | 66.9% | 47.3% | 8.39 µM | 8.35 µM | 9.63 µM | 72.5% |
| CCn1c(SCc2ccc(C(=O)NO)cc2)nnc1-c1ccncc1 | 174 µM | > 300 µM | 1.03% | > 300 µM | 14.3% | 8.34% | 203 µM | 254 nM | 9.34% | 7.12% | 30.4 µM | 322 µM | > 300 µM | 1.67% |
| CCCC(CCC)C(=O)O [VALPROIC ACID] | – | – | – | 84.2 µM | – | – | 2140 µM | – | – | – | – | 2830 µM | 215 µM | – |
| O=C(O)CCCCCSc1nnc(-c2ccncc2)n1-c1ccccc1 | 21.1 µM | 11.1 µM | 78.5% | 8.95 µM | 72.7% | 80.5% | 2.35 µM | 36.1 nM | 94.8% | 67.2% | 0.64 µM | 1.89 µM | 10.9 µM | 89.3% |
| Cn1c(SCc2ccc(C(=O)NO)cc2)nnc1-c1ccncc1 | 56.4 µM | 29.8 µM | – | 14.2 µM | 16% | 54% | 20.9 µM | 64.3 nM | 48.2% | 72.1% | 4.35 µM | 11 µM | 14.4 µM | 31.8% |
| CNC(=O)c1ccccc1Nc1nc(Nc2ccc(N3CCOCC3)cc2OC)ncc1Cl | – | – | – | – | – | – | 0.81 µM | – | – | – | – | 1.05 µM | – | – |
| O=C(CCCCCSc1nnc(-c2ccncc2)n1-c1ccccc1)NO | > 300 µM | > 300 µM | 3.56% | > 300 µM | 8.34% | 1.09% | 174 µM | 425 nM | – | 11.2% | 32.4 µM | 92.4 µM | 246 µM | 4.36% |
